Source: ChEMBL document CHEMBL3414548, “Luotonin-A based quinazolinones cause apoptosis and senescence via HDAC inhibition and activation of tumor suppressor proteins in HeLa cells” (Eur J Med Chem, 2015)
pIC50: −log10 of the molar value. Active and inactive are the calls of the source. The calls are words filed in the database; no cut-off is given here.

Assays:
[1] = tested on: HeLa; assay: Cytotoxicity against human HeLa cells after 72 hrs by MTT assay; type: functional, cell-based
How it was run: (§1)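 Cells were seeded at 1×10⁴ per well and preincubated 18 h at 37 °C, 5% CO₂. They were then exposed to 1–256 μM for 72 h with DMSO ≤0.25%. MTT was added for 2 h and formazan was solubilized in extraction buffer before reading OD at 570 nm. IC50 is mean ± SD of three independent experiments. HEK is the normal-cell line; cancer lines were grown in DMEM with 10% serum.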

[2] = tested on: HeLa; assay: Cell cycle arrest in human HeLa cells assessed as accumulation at G0/G1 phase at 4 uM after 48 hrs by propidium iodide staining-based flow cytometric analysis (reference value: 62%); type: functional
[3] = tested on: HeLa; assay: Selectivity index, ratio of IC50 for HEK cells to IC50 for human HeLa cells; type: functional
How it was run: (§2)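 Selectivity index is IC50 in normal HEK cells divided by IC50 in the cancer cell line.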

[4] = tested on: HEK293; assay: Selectivity index, ratio of IC50 for HEK cells to IC50 for human K562 cells; type: functional; how it was run: as §2
[5] = tested on: HeLa; assay: Cell cycle arrest in human HeLa cells assessed as accumulation at G0 phase at 8 uM after 48 hrs by propidium iodide staining-based flow cytometric analysis (reference value: 3%); type: functional
[6] = tested on: HeLa; assay: Cell cycle arrest in human HeLa cells assessed as accumulation at S phase at 4 uM after 48 hrs by propidium iodide staining-based flow cytometric analysis (reference value: 7%); type: functional
[7] = tested on: HEK293; assay: Selectivity index, ratio of IC50 for HEK cells to IC50 for human MCF7 cells; type: functional; how it was run: as §2
[8] = Cytotoxicity against HEK cells after 72 hrs by MTT assay; type: cell-based; conditions: Homo sapiens, HEK293, 72 h; how it was run: as §1
[9] = tested on: HeLa; assay: Cell cycle arrest in human HeLa cells assessed as accumulation at S phase at 8 uM after 48 hrs by propidium iodide staining-based flow cytometric analysis (reference value: 10%); type: functional
[10] = tested on: K562; assay: Cytotoxicity against human K562 cells after 72 hrs by MTT assay; type: functional, cell-based; conditions: K562, 72 h; how it was run: as §1
[11] = tested on: HeLa; assay: Cell cycle arrest in human HeLa cells assessed as accumulation at G1 phase at 8 uM after 48 hrs by propidium iodide staining-based flow cytometric analysis (reference value: 68%); type: functional
[12] = tested on: HeLa; assay: Cell cycle arrest in human HeLa cells assessed as accumulation at G2/M phase at 4 uM after 48 hrs by propidium iodide staining-based flow cytometric analysis (reference value: 31%); type: functional
[13] = tested on: MCF7; assay: Cytotoxicity against human MCF7 cells after 72 hrs by MTT assay; type: functional, cell-based; conditions: MCF7, 72 h; how it was run: as §1
[14] = tested on: HeLa; assay: Cell cycle arrest in human HeLa cells assessed as accumulation at G2/M phase at 4 uM after 48 hrs by propidium iodide staining-based flow cytometric analysis (reference value: 19%)
[15] = tested on: HeLa; assay: Downregulation of HDAC-1 mRNA expression in human HeLa cells at 4 uM after 48 hrs by RT-PCR analysis; type: functional, cell-based
How it was run: (§3)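 HeLa cells were treated at 4 μM for 48 h before RNA isolation. cDNA was amplified by RT-PCR with gene-specific primers, using GAPDH as loading control. Products were run on 1% agarose gel with ethidium bromide, and band intensity was quantified by densitometry.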

[16] = tested on: HeLa; assay: Induction of human p16 promoter activity transfected in human HeLa cells at 4 uM after 48 hrs by luciferase-based luminescence assay; type: cell-based
How it was run: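 A 1.4 kb human p16 promoter in pGL3-basic luciferase vector was co-transfected into HeLa with a β-gal plasmid. Cells were then treated at 4 μM for 48 h. Lysate luciferase luminescence was normalized to β-galactosidase as internal control.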

[17] = tested on: HeLa; assay: Downregulation of EZH2 mRNA expression in human HeLa cells at 4 uM after 48 hrs by RT-PCR analysis; type: functional, cell-based; how it was run: as §3
[18] = tested on: HeLa; assay: Upregulation of p21 mRNA expression in human HeLa cells at 4 uM after 48 hrs by RT-PCR analysis; type: functional, cell-based; how it was run: as §3
[19] = tested on: HeLa; assay: Induction of senescence in human HeLa cells at 4 uM after 72 hrs by X-gal staining-based beta-galactosidase assay; type: functional, cell-based
How it was run: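 HeLa cells in chamber slides were treated at 4 μM for 72 h. They were fixed in 3% paraformaldehyde and then in methanol at 4 °C. Staining used X-gal in sodium phosphate buffer with ferro/ferricyanide, 1 mM MgCl₂ and citric acid for 24 h. Senescent cells were scored by microscopy as enlarged, flattened and blue.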

[20] = target: Histone deacetylase (HDAC1 and HDAC2) (Homo sapiens, UniProt Q13547+Q92769); assay: Inhibition of HDAC1/2 in human HeLa cells using color de lys as substrate after 30 mins by colorimetric analysis; type: cell-based
How it was run: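 HeLa cells were treated at 4 μM, with TSA as reference. Samples were then incubated 30 min with Color de Lys substrate and HDAC-1/2. Developer yields a yellow product, and absorbance was read at 405 nm.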

[21] = tested on: HeLa; assay: Downregulation of HDAC-5 mRNA expression in human HeLa cells at 4 uM after 48 hrs by RT-PCR analysis; type: functional, cell-based; how it was run: as §3
[22] = tested on: HeLa; assay: Change in HDAC-7 mRNA expression in human HeLa cells at 4 uM after 48 hrs by RT-PCR analysis; type: functional, cell-based; how it was run: as §3
[23] = tested on: HeLa; assay: Downregulation of HDAC-2 mRNA expression in human HeLa cells at 4 uM after 48 hrs by RT-PCR analysis; type: functional, cell-based; how it was run: as §3
[24] = tested on: HeLa; assay: Upregulation of p53 mRNA expression in human HeLa cells at 4 uM after 48 hrs by RT-PCR analysis; type: functional, cell-based; how it was run: as §3
[25] = tested on: HeLa; assay: Change in HDAC-6 mRNA expression in human HeLa cells at 4 uM after 48 hrs by RT-PCR analysis; type: functional, cell-based; how it was run: as §3

SMILES	pIC50 [1]	Activity [2]	Ratio IC50 [3]	Ratio IC50 [4]	Activity [5]	Activity [6]	Ratio IC50 [7]	pIC50 [8]	Activity [9]	pIC50 [10]	Activity [11]	Activity [12]	pIC50 [13]	Activity [14]	Activity [15]	Activity [16]	Activity [17]	Activity [18]	Activity [19]	Activity [21]	other results
COc1ccc2cc(-c3cn(Cc4ccccc4-n4c(C)nc5ccccc5c4=O)nn3)ccc2c1	5.06	73%	20.5	9.11	5%	5%	20.41	3.75	5%	4.71	72%	22%	5.06	17%							
COc1cc2nc(C)n(-c3ccccc3Cn3cc(-c4ccc(C)cc4)nn3)c(=O)c2cc1OC	5.00	72%	20.56	7.28	5%	6%	14.16	3.69	7%	4.55	71%	22%	4.84	17%							
Cc1nc2ccccc2c(=O)n1-c1ccccc1Cn1cc(-c2ccccc2)nn1	5.23	76%	43.09	12.69	7%	6%	32	3.59	6%	4.70	72%	18%	5.10	15%	Active	Active	Active	Active	Active	Active	IC50 [20]: 2.96 µM; Activity [22]: inactive; Activity [23]: Active; Activity [24]: Active; Activity [25]: inactive
O=c1c2ccccc2nc2n1Cc1cc3ccccc3nc1-2 [LUOTONIN A]	5.23	75%	9.76	2.01	5%	5%	6.25	4.24	5%	4.54	72%	20%	5.03	17%	Active	Active	Active	Active	Active	Active	IC50 [20]: 6.4 µM; Activity [22]: inactive; Activity [23]: Active; Activity [24]: Active; Activity [25]: inactive
COc1cccc2c1C(=O)c1c(O)c3c(c(O)c1C2=O)C[C@@](O)(C(=O)CO)C[C@@H]3O[C@H]1C[C@H](N)[C@H](O)[C@H](C)O1															Active	Active	Active	Active	Active	Active	Activity [22]: inactive; Activity [23]: Active; Activity [24]: Active; Activity [25]: inactive
COc1cc2nc(C)n(-c3ccccc3Cn3cc(-c4ccccn4)nn3)c(=O)c2cc1OC	4.98	72%	23.84	12.11	5%	7%	13.54	3.60	7%	4.68	69%	22%	4.73	19%							
COc1cc2nc(C)n(-c3ccccc3Cn3cc(S)nn3)c(=O)c2cc1OC	4.98	71%	20.38	7.03	5%	6%	21.9	3.67	5%	4.52	70%	23%	5.01	20%							
Cc1nc2ccccc2c(=O)n1-c1ccccc1Cn1cc(S)nn1	4.96	71%	17.22	7.2	4%	7%	12.61	3.72	6%	4.58	69%	22%	4.82	21%							
